Screening results (PubChem BioAssay)
SUMO Mot1 rescue: blocks SUMOylation pathway, rescuing yeast Mot1-301 growth | growth rescue, % at 18.8 µM | AID 2716 | S. cerevisiae Mot1-301 growth rescue, ATP luminescence, 38.5C; percent above DMSO median, 100 means doubled | hit rate 1% among 320,000;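 active = every valid replicate shows activation above 250% relative to neutral control wells; inactive = the rest, any valid replicate at or below 250%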;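 note: OY570 slx delta 5 strain wells were the positive control but not used for scaling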
Efflux pump mplx: inhibitors of Candida antifungal efflux pumps expressed in yeast. S. cerevisiae Candida pump triplex, Nile Red efflux. inhibition, % at 10 µM. hit rate 0.44% among 330,000. AID 485275;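 active = plate passing quality check with inhibition over a set limit, or well fluorescence over plate mean plus 4 SD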;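 note: Nile Red retained in pooled yeast measured as flow cytometry median fluorescence; 0% = buffer negative control and 100% = Enniatin B positive control; higher means more Nile Red kept so more efflux inhibition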
Beta apoptosis: blocks beta cell apoptosis | protection from apoptosis, % (no concentration beside the values) | AID 435005 | hit rate 0.8% among 300,000 | INS-1E cytokine-induced death, ATP luminescence, 48 h; percent of positive-control rescue, neutral wells zero;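 active = Every replicate reaches about 75%, or at least half do and their mean reaches it too, limit read from the data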;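 note: 0% = cytokine-treated negative control wells and 100% = positive control rescue; higher means more ATP so stronger rescue from cytokine killing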
T cruzi repl: T. cruzi replication inhibition; T. cruzi beta-gal in NIH3T3, luminescence, 90 h; inhibition, % (no concentration beside the values); hit rate 1.4% among 300,000;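 active = mean inhibition across valid replicates above about 55%, limit read from the data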;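 note: signal also drops with host cell toxicity which is not excluded here; 0% = plate median of DMSO wells and 100% = zero luminescence signal; higher percent means less beta-gal luminescence so fewer parasites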
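assay system = mouse NIH/3T3 fibroblasts infected with β-gal-expressing T. cruzi Tulahuen C4 | input = 5,000 NIH/3T3 host cells per well | buffer or medium = DMEM plus 2% FBS | timing = 3 h host attachment, then at least 90 h co-culture | measured by = GalScreen luminescence, 60 min | evaluation = luminescence reflecting intracellular parasite burden, expressed as percent inhibition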
WT yeast gro inh: growth inhibition of WT yeast, mitochondrial fusion screen; hit rate 2.1% among 190,000; mitochondrial fusion phenotypic screen, WT strain; inhibition, % at 10 µM; in the data active = inhibition above about 58%; tested in S. cerevisiae
CSC inhib: cancer stem cell inhibition; cancer stem cell-like cells viability, luminescence; inhibition, % at 7.5 µM; hit rate 1.1% among 300,000; in the data active = inhibition above about 75%; tested in HMLE shEcad cells
Mot1 SUMO dose: inhibits SUMO pathway, affecting Mot1-301 yeast growth | growth activity, percent, % at 42 µM | S. cerevisiae Mot1-301 galactose growth, ATP luminescence, 24 h; -100 = growth of slx-deleted rescue strain | AID 493004 | 2,300 tested, under 10 active | shares compounds with SUMO Mot1 rescue;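 active = Signal drops as the depositor expects, and the fitted half-maximal dose is no more than ten times the top valid tested dose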;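 note: more negative values mean stronger growth rescue toward the control strain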
Active calls of the source: *; u = inconclusive; x = not tested or not shown; + = active, no number; [ ] = dose if it differs, or a comment. A selection: hits, their analogues and other compounds. The true share with any hit is near 4.8%.

SMILES | SUMO Mot1 rescue | Efflux pump mplx | Beta apoptosis | T cruzi repl | WT yeast gro inh | CSC inhib | Mot1 SUMO dose
COc1ccc(C2C(C(=O)Nc3cc(OC)c(OC)c(OC)c3)c3ccccc3C(=O)N2C)cc1 (stereo not given) | 465* | 0 | x | -4 | 1 | x | 0
O=C(NCC(c1cccs1)N1CCOCC1)c1ccccc1NS(=O)(=O)c1cc([N+](=O)[O-])ccc1Cl (stereo not given) | 504* | 0 | 21 | -9 | 5 | 17 | -1
Nc1nc(-c2ccc(Cl)cc2)nc(-c2ccc(Cl)cc2)n1 | 942* | 0 | -4 | -2 | x | 25 | 0
O=[N+]([O-])c1ccc(SCCc2ccncc2)cc1 | 3 | 0 | -7 | 50 | x | 18 | x
CCOC(=O)C(NC(=O)c1ccc(OC)cc1)(N1CCCC1=O)C(F)(F)F (stereo not given) | -7 | 0 | 4 | -1 | 11 | -26 | x
Cc1sc(NC(=O)c2ccc(Br)s2)c(C(N)=O)c1C | 408* | 0 | -2 | 13 | x | x | -2
CSc1ccccc1OCc1cc(C(=O)NCCN2CCCc3ccccc32)no1 | -18 | 0 | -6 | 13 | x | -2 | x
COc1ccc(N(C(=O)c2ccco2)C(C(=O)NC2CCCCC2)c2ccccc2)cc1 (stereo not given) | 694* | 1 | -2 | 1 | -5 | -14 | 1
COC(=O)c1sccc1NC(=O)COc1ccc(Cl)cc1Cl | -3 | 0 | 0 | 21 | -6 | -7 | x
COCCN(C(=S)Nc1ccccc1OC)C(C)c1cccs1 (stereo not given) | -10 | 0 | -13 | 6 | 9 | -12 | x
CN(c1ccccc1)S(=O)(=O)c1cccc(NC(=O)c2nn(C)c(=O)c3ccccc23)c1 | x | 1 | x | x | x | x | x
CCOC(=O)Cc1csc(NC(=O)c2ccc3ccccc3n2)n1 | 0 | 0 | -1 | -7 | x | 0 | x
Cc1nnc(SCc2nnc(-c3ccccc3Br)o2)s1 | 410 | 0 | -1 | -20 | 2 | -14 | x
CCc1cc2c(=O)nc3n(c2s1)Cc1ccccc1/C3=C(/O)c1cccc([N+](=O)[O-])c1 | 4 | 0 | -2 | -4 | 8 | 4 | x
C(=N\N1CCN(C2c3ccccc3-c3ccccc32)CC1)/c1ccncc1 | + | 0 | -7 | 24 | 68* | 13 | 0
Cc1ccc(-c2nc3c(=O)n(-c4ccccc4)c4c(c(=O)n(C)c(=O)n4C)c3o2)cc1 | 796* | 0 | 1 | -25 | x | -6 | 1
COc1ccccc1CCNC(=O)/C(=C/c1cccnc1)NC(=O)c1ccccc1 | 391* | 0 | 0 | 6 | 10 | -27 | 0
Cc1[nH]c2ccc(C(=O)OCC(=O)Nc3cccc(S(N)(=O)=O)c3)cc2c1C | -10 | 0 | -3 | x | x | -7 | x
O=C(/C=C/c1cccs1)N1CCC2(CC1)Oc1ccc(Cl)cc1C(=O)C21CC(c2ccc(Cl)cc2)=NO1 (stereo not given) | -8 | 0 | 3 | 24 | x | -10 | x
NC1=NC2(CCCC2)N=C(Nc2ccccc2)N1 | 722* | 0 | -3 | 7 | x | -18 | 0
COc1cccc(/C=C2/C(=O)NN(c3ccc(Br)cc3)C2=O)c1O | 528* | 0 | x | 0 | x | x | 0
O=C(/C=C/c1ccc(F)cc1)NCC1(c2ccccc2)CCOCC1 | 542* | 0 | -1 | 5 | 0 | -4 | 0
Cc1cc(C)c(NC(=O)CCN2CCN(Cc3ccccc3)CC2)c(C)c1 | 465* | 0 | x | 21 | x | 4 | 0
Cc1ccc(C(=O)NCC(=O)Nc2ccc3c(c2)OCCO3)cc1 | 580* | 0 | -1 | 0 | x | 8 | 0[21 µM]
O=C(Nc1nccs1)c1ccc(S(=O)(=O)c2ccccc2)cc1 | 695* | 0 | -3 | 2 | -3 | -2 | 0
SMILES | SUMO Mot1 rescue | Efflux pump mplx | Beta apoptosis | T cruzi repl | WT yeast gro inh | CSC inhib | Mot1 SUMO dose
Oc1c(Br)cc(Cl)cc1C=Nc1ccccc1Br | 634* | 0 | 2 | -24 | -1 | -1 | 1
Cc1ccc(C(=O)NNc2ncnc3c2cnn3C)cc1 | + | 0 | 2 | 12 | x | -7 | 0
CCOC(=O)N1CCN(CC(O)COc2ccccc2C(C)C)CC1 (stereo not given) | 13 | 0 | -6 | x | 3 | -9 | x
Nc1c(S(=O)(=O)c2ccccc2)c2nc3ccccc3nc2n1/N=C/c1ccco1 | 33 | 0 | 13 | 22 | 2 | x | x
Cc1c(=O)n(OCc2ccccn2)c2ccccc2[n+]1[O-] | 946* | 0 | -4 | -1 | 37 | -10 | 0
Cc1ccc2nc(N/N=C/c3ccccc3F)nc(-c3ccccc3)c2c1 | 473* | 0 | 16 | 15 | 64* | 2 | 0
O=C(COC(=O)CNC(=O)c1ccc(Cl)cc1)Nc1ncc(C(F)(F)F)cc1Cl | 596* | 0 | -5 | -4 | 13 | -10 | 0
Cc1ccn2c(NC3CCCC3)c(-c3ccncc3)nc2c1 | 0 | 0 | -5 | 36 | 18 | -8 | x
Cc1ccc(NC(=O)Cn2sc3nc(C)cc(C)c3c2=O)c(Cl)c1 | 559* | 0 | -3 | u | x | 22 | 0
O=C(N/N=C\c1ccc(CNS(=O)(=O)c2ccccc2)o1)C(=O)Nc1ccc(F)cc1 | -4 | 0 | -5 | -5 | 8 | 5 | x
CCOC(=O)C1=C(N)c2ccccc2CC1C1CCCC1 (stereo not given) | 552* | 0 | -2 | 7 | x | 25 | 0
COCCn1c(SCC(=O)N2CCCC2)nnc1-c1ccoc1C | + | 0 | -8 | -10 | -9 | -9 | 0
COc1ccc(N2C(=O)CSC23CCCCC3)cc1 | + | 0 | 2 | -8 | 20 | -6 | 1
O=C(Nc1ccccc1)/C(=C/c1ccc(F)cc1)NC(=O)c1ccco1 | -6 | 0 | -4 | 29 | x | -4 | x
CCOC1(OCC)C(c2ccc(Cl)cc2)C(C#N)(C#N)C1(OCC)OCC (stereo not given) | 495* | 0 | -7 | -12 | 65* | 29 | -1
O=C(O)CCC(=O)Nc1ccc(-n2ccc(C(F)(F)F)n2)cc1 | -5 | 0 | -3 | -8 | x | -2 | x
O=C(N1CCOCC1)C1(S(=O)(=O)c2ccccc2)CC=CC1 | 639* | 0 | -8 | -8 | x | -8 | 0
CCS(=O)c1ccccc1C(=O)O (stereo not given) | 392* | 0 | -1 | -8 | 8 | -15 | 0
CC(=O)c1ccc(N(CC(=O)NC2CCCCC2)C(=O)c2csnn2)cc1 | 6 | 0 | -5 | 0 | x | x | x
c1ccc(-c2csc(NC3CCCCC3)n2)cc1 | 923* | 1 | 0 | -2 | x | 2 | 0
COC(=O)c1cc(=O)c2c(C)nc(C(Cl)(Cl)Cl)nc2[nH]1 | 4 | 0 | x | -20 | -7 | 1 | x
Cc1c(C)c(C)c(CO/N=C/c2cccs2)c(C)c1C | 6 | 0 | x | -4 | x | x | x
Cc1cc(NS(=O)(=O)c2cc(Cl)sc2Cl)no1 | -6 | 0 | -1 | 0 | x | -8 | x
